From ChEMBL document CHEMBL4706770, “SD-91 as A Potent and Selective STAT3 Degrader Capable of Achieving Complete and Long-Lasting Tumor Regression” (ACS Med Chem Lett, 2021) come the findings set out here.

The structures appear in SMILES notation. The source made the active and inactive calls. The calls are words filed in the database; no cut-off is given here.

For assay [1], the system named is SU-DHL-1. Kind of assay: Induction of STAT4 expression in human SU-DHL-1 cells at 0.25 to 100 uM incubated for 4 hrs by Western blot analysis. It is filed as functional, cell-based. As to conditions: dose 0.25-100 µM.
Assay [2] has as its target T1, Signal transducer and activator of transcription 5A (Homo sapiens) (UniProt P42229).
T1 sequence (whole entry): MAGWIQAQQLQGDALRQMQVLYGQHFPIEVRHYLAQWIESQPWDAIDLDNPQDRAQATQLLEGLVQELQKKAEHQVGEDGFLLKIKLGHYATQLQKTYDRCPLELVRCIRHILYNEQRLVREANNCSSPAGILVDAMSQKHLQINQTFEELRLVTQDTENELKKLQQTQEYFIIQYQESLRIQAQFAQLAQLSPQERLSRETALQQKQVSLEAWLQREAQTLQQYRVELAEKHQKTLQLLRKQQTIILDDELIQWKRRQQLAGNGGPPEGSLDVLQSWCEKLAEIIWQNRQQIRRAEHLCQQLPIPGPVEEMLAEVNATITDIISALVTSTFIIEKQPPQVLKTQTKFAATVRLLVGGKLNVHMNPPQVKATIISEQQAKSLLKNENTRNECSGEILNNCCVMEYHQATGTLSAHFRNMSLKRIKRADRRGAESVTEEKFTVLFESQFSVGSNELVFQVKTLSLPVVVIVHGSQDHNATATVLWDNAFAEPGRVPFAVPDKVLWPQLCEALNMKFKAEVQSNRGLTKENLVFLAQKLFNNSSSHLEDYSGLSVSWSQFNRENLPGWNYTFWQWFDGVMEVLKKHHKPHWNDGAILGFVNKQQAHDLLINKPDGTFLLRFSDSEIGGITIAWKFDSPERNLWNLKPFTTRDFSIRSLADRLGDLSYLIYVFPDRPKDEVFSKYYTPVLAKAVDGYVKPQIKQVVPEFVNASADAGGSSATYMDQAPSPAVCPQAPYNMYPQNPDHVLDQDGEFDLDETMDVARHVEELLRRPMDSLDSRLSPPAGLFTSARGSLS
Kind of assay: Induction of STAT5 degradation in human SUP-M2 cells at 0.25 to 100 uM incubated for 14 hrs by Western blot analysis. The assay is classed as cell-based. As to conditions: SUPM2, dose 0.25-100 µM. (A western blot detects proteins with antibodies after separation by electrophoresis.)

Assay [3] deals with T2, Signal transducer and activator of transcription 1-alpha/beta (Homo sapiens) (UniProt P42224).
T2 sequence (whole entry): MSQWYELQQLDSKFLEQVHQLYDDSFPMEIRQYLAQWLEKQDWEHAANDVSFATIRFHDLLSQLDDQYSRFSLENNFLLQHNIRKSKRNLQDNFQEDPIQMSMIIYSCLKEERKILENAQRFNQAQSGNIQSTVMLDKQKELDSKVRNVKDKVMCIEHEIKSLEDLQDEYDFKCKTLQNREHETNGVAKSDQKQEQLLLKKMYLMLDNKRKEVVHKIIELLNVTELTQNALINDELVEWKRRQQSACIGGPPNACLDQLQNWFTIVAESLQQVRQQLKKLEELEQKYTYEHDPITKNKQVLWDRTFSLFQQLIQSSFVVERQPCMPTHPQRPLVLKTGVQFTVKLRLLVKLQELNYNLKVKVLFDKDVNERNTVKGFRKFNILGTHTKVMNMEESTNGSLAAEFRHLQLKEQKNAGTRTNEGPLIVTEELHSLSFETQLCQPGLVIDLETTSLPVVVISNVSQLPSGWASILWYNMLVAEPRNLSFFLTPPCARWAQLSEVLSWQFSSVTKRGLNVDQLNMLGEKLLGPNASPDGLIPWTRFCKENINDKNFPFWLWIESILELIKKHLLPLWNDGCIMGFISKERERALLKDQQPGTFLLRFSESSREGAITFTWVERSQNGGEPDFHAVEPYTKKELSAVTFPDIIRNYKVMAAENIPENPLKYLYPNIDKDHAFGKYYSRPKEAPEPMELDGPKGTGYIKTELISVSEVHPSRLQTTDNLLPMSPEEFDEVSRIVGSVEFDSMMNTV
Kind of assay: Induction of STAT1 degradation in human SUP-M2 cells at 0.25 to 100 uM incubated for 14 hrs by Western blot analysis. The assay is classed as cell-based. As to conditions: SUPM2, dose 0.25-100 µM. The gist of the method: (§1)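 SU-DHL-1 or SUP-M2 cells treated over 25 nM to 100 μM. STAT family proteins assessed by Western blot.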

Assay [4] addresses T3, Signal transducer and activator of transcription 2 (Homo sapiens, UniProt P52630). Kind of assay: Induction of STAT2 degradation in human SUP-M2 cells at 0.25 to 100 uM incubated for 14 hrs by Western blot analysis. It is filed as cell-based. To be noted: SUPM2, dose 0.25-100 µM. In short, it runs like this:
as §1

The target of assay [5] is T2, Signal transducer and activator of transcription 1-alpha/beta (Homo sapiens). Kind of assay: Induction of STAT1 degradation in human SU-DHL-1 cells at 0.25 to 100 uM incubated for 14 hrs by Western blot analysis. The assay is classed as cell-based. As to conditions: dose 0.25-100 µM. In short, it runs like this:
as §1

The target of assay [6] is T3, Signal transducer and activator of transcription 2. Nature of the assay: Induction of STAT2 degradation in human SU-DHL-1 cells at 0.25 to 100 uM incubated for 14 hrs by Western blot analysis. The assay is classed as cell-based. As to conditions: dose 0.25-100 µM. The gist of the method:
as §1

Assay [7] addresses T4, Signal transducer and activator of transcription 3 (Homo sapiens, UniProt P40763). Kind of assay: Induction of STAT3 degradation in human SU-DHL-1 cells at 0.25 to 100 uM incubated for 14 hrs by Western blot analysis. The assay is classed as cell-based. To be noted: dose 0.25-100 µM.
The target in assay [8] is T4, Signal transducer and activator of transcription 3. Nature of the assay: Induction of STAT3 degradation in human SUP-M2 cells at 0.25 to 100 uM incubated for 14 hrs by Western blot analysis. As to conditions: SUPM2, dose 0.25-100 µM. The assay is classed as cell-based.
In assay [9] the target is T1, Signal transducer and activator of transcription 5A (Homo sapiens). Kind of assay: Induction of STAT5 degradation in human MOLM16 cells at 0.25 to 100 uM incubated for 4 hrs by Western blot analysis. The assay is classed as cell-based. To be noted: dose 0.25-100 µM. In short, it runs like this: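 Cells treated 4 h with compounds across 25 nM to 100 μM; STAT proteins detected by Western blot with GAPDH as loading control; STAT3 DC50 estimated by densitometry of STAT3 relative to GAPDH. Applies to MOLM-16 for all STATs, and to SU-DHL-1 and SUP-M2 for STAT3.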

T4 sequence (P40763 whole entry): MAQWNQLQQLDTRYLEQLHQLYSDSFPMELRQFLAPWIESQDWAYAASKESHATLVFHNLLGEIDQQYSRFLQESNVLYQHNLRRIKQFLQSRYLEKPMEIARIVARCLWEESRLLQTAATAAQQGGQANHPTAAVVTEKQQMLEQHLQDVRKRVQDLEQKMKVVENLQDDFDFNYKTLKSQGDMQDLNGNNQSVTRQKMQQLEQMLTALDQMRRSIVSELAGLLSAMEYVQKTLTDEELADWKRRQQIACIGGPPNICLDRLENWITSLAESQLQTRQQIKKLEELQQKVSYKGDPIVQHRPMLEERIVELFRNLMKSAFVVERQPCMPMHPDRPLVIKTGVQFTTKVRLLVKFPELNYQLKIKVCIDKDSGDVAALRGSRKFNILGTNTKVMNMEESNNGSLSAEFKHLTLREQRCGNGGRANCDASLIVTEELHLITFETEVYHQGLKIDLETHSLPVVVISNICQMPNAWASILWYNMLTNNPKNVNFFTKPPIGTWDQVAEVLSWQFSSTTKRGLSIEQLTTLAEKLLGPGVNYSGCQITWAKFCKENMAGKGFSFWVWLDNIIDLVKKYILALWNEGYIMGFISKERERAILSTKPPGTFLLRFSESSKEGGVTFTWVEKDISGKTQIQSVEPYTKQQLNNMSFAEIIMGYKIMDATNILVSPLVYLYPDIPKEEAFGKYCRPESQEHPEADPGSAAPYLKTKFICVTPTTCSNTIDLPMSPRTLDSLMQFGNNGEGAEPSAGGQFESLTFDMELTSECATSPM
T3 sequence (P52630 whole entry): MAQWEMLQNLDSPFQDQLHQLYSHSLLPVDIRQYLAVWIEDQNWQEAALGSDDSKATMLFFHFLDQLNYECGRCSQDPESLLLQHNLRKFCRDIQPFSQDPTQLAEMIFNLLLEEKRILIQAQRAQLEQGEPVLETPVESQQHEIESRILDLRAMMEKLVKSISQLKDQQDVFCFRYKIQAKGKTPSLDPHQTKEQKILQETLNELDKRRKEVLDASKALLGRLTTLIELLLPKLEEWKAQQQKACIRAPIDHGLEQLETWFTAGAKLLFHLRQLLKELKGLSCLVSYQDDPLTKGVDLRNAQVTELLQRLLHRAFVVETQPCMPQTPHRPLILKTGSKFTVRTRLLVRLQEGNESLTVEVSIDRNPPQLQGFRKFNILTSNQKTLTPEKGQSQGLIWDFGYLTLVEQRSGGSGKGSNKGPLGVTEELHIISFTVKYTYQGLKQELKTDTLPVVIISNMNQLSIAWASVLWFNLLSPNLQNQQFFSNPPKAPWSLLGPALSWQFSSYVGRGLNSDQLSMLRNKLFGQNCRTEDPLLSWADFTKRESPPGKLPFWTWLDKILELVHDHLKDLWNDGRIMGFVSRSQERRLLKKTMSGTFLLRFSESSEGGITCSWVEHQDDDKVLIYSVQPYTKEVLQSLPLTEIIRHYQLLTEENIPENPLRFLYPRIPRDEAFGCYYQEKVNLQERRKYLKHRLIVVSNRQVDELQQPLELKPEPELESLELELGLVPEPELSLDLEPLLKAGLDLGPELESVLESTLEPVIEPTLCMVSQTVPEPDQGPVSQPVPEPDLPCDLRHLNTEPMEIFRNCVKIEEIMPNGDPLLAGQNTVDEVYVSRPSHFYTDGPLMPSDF

For `CC(=O)N1CC[C@H]2CC[C@@H](C(=O)N[C@@H](CCC(N)=O)C(=O)NC(c3ccccc3)c3ccccc3)N2C(=O)[C@@H](NC(=O)c2cc3cc(C(F)(F)P(=O)(O)O)ccc3[nH]2)C1`, the outcome in assay [1], in [2], in [3], in [4], in [5] and in assay [6] was inactive. In addition, the result in [7], in [8] and in assay [9] was inactive.
Consider `CC(=O)N1CC[C@H]2CC[C@@H](C(=O)N[C@@H](CCC(N)=O)C(=O)NC(c3ccccc3)c3ccccc3)N2C(=O)[C@@H](NC(=O)c2cc3cc(C(=O)P(=O)(O)O)ccc3[nH]2)C1`, for which the result in assay [1], in assay [2], in assay [3], in [4], in assay [5] and in assay [6] was inactive. For the same compound, the result in assay [7], in assay [8] and in [9] was inactive.
Take `NC(=O)CC[C@H](NC(=O)[C@@H]1CC[C@@H]2CCN(C(=O)CCCCCC#Cc3cccc4c3CN(C3CCC(=O)NC3=O)C4=O)C[C@H](NC(=O)c3cc4cc(C(=O)P(=O)(O)O)ccc4[nH]3)C(=O)N21)C(=O)NC(c1ccccc1)c1ccccc1` (some centres undefined): the result in assay [1], in assay [7] and in assay [8] was Active. In addition, the result in assay [2], in assay [3], in assay [4], in assay [5], in [6] and in [9] was inactive.
Regarding `NC(=O)CC[C@H](NC(=O)[C@@H]1CC[C@@H]2CCN(C(=O)CCCCCC#Cc3cccc4c3CN(C3CCC(=O)NC3=O)C4=O)C[C@H](NC(=O)c3cc4cc(C(F)(F)P(=O)(O)O)ccc4[nH]3)C(=O)N21)C(=O)NC(c1ccccc1)c1ccccc1` (some centres undefined), the result in [1] was Active. Further, the outcome in [7] was inactive.
